Reference: ChEMBL document CHEMBL3585255, “The Cephalostatins. 24. Isolation, Structure, and Cancer Cell Growth Inhibition of Cephalostatin 20” (2015)

How the values were obtained:
Assay type in all cases: functional
DU-145 = experiment: Cytotoxicity against human DU145 cells after 48 hrs by sulforhodamine B assay; details: DU-145, 48 h
How it was run: (§1)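 Cells in RPMI1640 with 5% fetal bovine serum were plated in 96-well plates and incubated 24 h before serial dilutions of compound were added. After 48 h exposure, cells were fixed with trichloroacetic acid and stained with sulforhodamine B, and optical density was read on a plate reader. GI50, the concentration giving 50% reduction in net protein increase, was calculated from the OD data.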

[1] = Cytotoxicity against human BxPC3 cells after 48 hrs by sulforhodamine B assay; details: BXPC-3, 48 h; how it was run: as §1
MCF7 = experiment: Cytotoxicity against human MCF7 cells after 48 hrs by sulforhodamine B assay; details: MCF7, 48 h; how it was run: as §1
[2] = Cytotoxicity against human KM20L2 cells after 48 hrs by sulforhodamine B assay; details: KM-20L2, 48 h; how it was run: as §1
SF-268 = experiment: Cytotoxicity against human SF268 cells after 48 hrs by sulforhodamine B assay; details: SF-268, 48 h; how it was run: as §1
NCI-H460 = experiment: Cytotoxicity against human NCI-H460 cells after 48 hrs by sulforhodamine B assay; details: NCI-H460, 48 h; how it was run: as §1

Row | Compound | GI50 (DU-145) | GI50 [1] | GI50 (MCF7) | GI50 [2] | GI50 (SF-268) | GI50 (NCI-H460)
1 | C[C@@H]1[C@H]2CC=C3[C@@H]4CC[C@H]5Cc6nc7c(nc6C[C@]5(C)[C@H]4CC(=O)[C@@]32COC1(O)[C@H](O)CC(C)(C)O)C[C@@H]1CC[C@H]2C3=C[C@@H]4O[C@]5(O[C@](C)(CO)C[C@H]5O)[C@@H](C)[C@]4(O)[C@@]3(C)[C@H](O)C[C@@H]2[C@@]1(C)C7 (some centres not stated) [CEPHALOSTATIN 9] | > 1100 nM | 14 nM | 110 nM | 58 nM | 150 nM | 39 nM
2 | C[C@@H]1[C@]2(O[C@H]3C=C4[C@@H]5CC[C@H]6Cc7nc8c(nc7C[C@]6(C)[C@H]5C[C@@H](O)[C@]4(C)[C@]31O)C[C@@H]1CC[C@H]3C4=C[C@@H]5O[C@]6(CC[C@](C)(O)CO6)C[C@]5(O)[C@@]4(C)[C@H](O)C[C@@H]3[C@@]1(C)C8)O[C@](C)(CO)C[C@H]2O [CEPHALOSTATIN 7] | 470 nM | 5 nM | 50 nM | 48 nM | 110 nM | 8.2 nM
3 | C[C@@H]1[C@]2(O[C@H]3C=C4[C@@H]5CC[C@H]6Cc7nc8c(nc7C[C@]6(C)[C@H]5C[C@@H](O)[C@]4(C)[C@]31O)C[C@@H]1CC[C@H]3C4=CC[C@@H]5[C@H](C)[C@@]6(OC[C@]45C(=O)C[C@@H]3[C@@]1(C)C8)OC(C)(C)C[C@H]6O)O[C@](C)(CO)C[C@H]2O [CEPHALOSTATIN 1] | 0.11 nM | 0.044 nM | 0.099 nM | 0.066 nM | 1.6 nM | 0.044 nM
4 | C[C@H]1[C@H]2C[C@@H](O)c3c4c(cc(c32)OC12OC(C)(C)C[C@H]2O)[C@@]1(C)Cc2nc3c(nc2C[C@@H]1CC4)C[C@@]1(C)[C@@H](CC[C@H]2C4=C[C@@H]5O[C@@]6(C[C@]5(O)[C@@]4(C)[C@H](O)C[C@@H]21)O[C@](C)(CO)C[C@H]6O)C3 (some centres not stated) [CEPHALOSTATIN 6] | > 1100 nM | 380 nM | 550 nM | 390 nM | 610 nM | 320 nM
5 | C[C@@H]1[C@H]2C[C@@H]3O[C@@]34[C@]3(O)CC[C@H]5Cc6nc7c(nc6C[C@]5(C)C3=CC(=O)[C@]24CO[C@]12OC(C)(C)C[C@H]2O)C[C@@H]1CC[C@H]2C3=C[C@@H]4O[C@]5(O[C@](C)(CO)C[C@H]5O)[C@@H](C)[C@]4(O)[C@@]3(C)[C@H](O)C[C@@H]2[C@@]1(C)C7 [CEPHALOSTATIN 14] | 130 nM | 35 nM | 28 nM | 35 nM | 80 nM | 32 nM
6 | CO[C@H]1c2nc3c(nc2C[C@@H]2CC[C@H]4C5=CC[C@@H]6[C@@H](C)[C@]7(OC[C@]56C(=O)C[C@@H]4[C@]21C)OC(C)(C)C[C@H]7O)C[C@@]1(C)[C@@H](CC[C@H]2C4=C[C@@H]5O[C@]6(O[C@](C)(CO)C[C@H]6O)[C@@H](C)[C@]5(O)[C@@]4(C)[C@H](O)C[C@@H]21)C3 [CEPHALOSTATIN 11] | 23 nM | 4.9 nM | 4.1 nM | 6.3 nM | 27 nM | 5.4 nM
7 | C[C@H]1[C@@H](O)C2(Oc3cc4c(c5c3[C@H](C[C@H]5O)[C@@H]2C)CC[C@H]2Cc3nc5c(nc3C[C@]42C)C[C@@H]2CC[C@H]3C4=C[C@@H]6O[C@@]7(C[C@]6(O)[C@@]4(C)[C@H](O)C[C@@H]3[C@@]2(C)C5)O[C@](C)(CO)C[C@H]7O)OC1(C)C (some centres not stated) [CEPHALOSTATIN 5] | 120 nM | 330 nM | 340 nM | 100 nM | 440 nM | 150 nM
